Activity calls are given as the source filed them. The rule behind the calls is not given here.
What was measured:
[1] = target: T1, Cathepsin B (Homo sapiens, UniProt P07858); experiment: Time dependent inhibition of human liver cathepsin B using Z-RR-para-nitroanilide as substrate at 500 uM
Procedure, shortened: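 Screening: human liver cathepsin B (175 nM) activated in 100 mM sodium phosphate pH 6.0, 5 mM DTT, 1 mM EDTA, incubated with 500 µM inhibitor (5% DMSO) at 30 °C for 10 min; aliquot diluted 17.5-fold into 3 mM Z-RR-pNA, residual activity from initial rates at 405 nm.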

[2] = target: T1, Cathepsin B; experiment: Inhibition of human liver cathepsin B
Procedure, shortened: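 Human liver cathepsin B (175 nM final) activated 10 min in 100 mM sodium phosphate pH 6.0 with 5 mM DTT, 1 mM Na2EDTA, then incubated with inhibitor (5% DMSO) at 30 °C under pseudo-first-order conditions. Aliquots diluted 17.5-fold into 3 mM Z-RR-pNA; initial rates read at 405 nm. Screening used 500 µM inhibitor with residual activity after 10 min.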

[3] = target: T1, Cathepsin B; experiment: Inhibition of human liver cathepsin B in presence of azide ion
[4] = target: Cathepsin S (Homo sapiens) (UniProt P25774); experiment: Inhibition of cathepsin S in human MDA-MB-231 cells assessed as increase in E-cadherin levels at 1 to 5 uM after 30 mins by Western blotting analysis; type: cell-based
Cathepsin S (Homo sapiens), sequence (P25774 115-331 limits assumed): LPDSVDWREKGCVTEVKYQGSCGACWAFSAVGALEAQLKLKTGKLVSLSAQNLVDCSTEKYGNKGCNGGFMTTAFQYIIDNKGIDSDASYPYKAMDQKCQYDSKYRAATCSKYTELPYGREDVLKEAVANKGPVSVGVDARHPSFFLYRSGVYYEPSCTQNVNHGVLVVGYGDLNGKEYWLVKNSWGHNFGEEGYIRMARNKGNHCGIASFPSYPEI

[5] = target: T2, Cathepsin F (Homo sapiens) (UniProt Q9UBX1); experiment: Inhibition of human cathepsin F using Z-FR-AMC as substrate
T2 sequence (whole entry): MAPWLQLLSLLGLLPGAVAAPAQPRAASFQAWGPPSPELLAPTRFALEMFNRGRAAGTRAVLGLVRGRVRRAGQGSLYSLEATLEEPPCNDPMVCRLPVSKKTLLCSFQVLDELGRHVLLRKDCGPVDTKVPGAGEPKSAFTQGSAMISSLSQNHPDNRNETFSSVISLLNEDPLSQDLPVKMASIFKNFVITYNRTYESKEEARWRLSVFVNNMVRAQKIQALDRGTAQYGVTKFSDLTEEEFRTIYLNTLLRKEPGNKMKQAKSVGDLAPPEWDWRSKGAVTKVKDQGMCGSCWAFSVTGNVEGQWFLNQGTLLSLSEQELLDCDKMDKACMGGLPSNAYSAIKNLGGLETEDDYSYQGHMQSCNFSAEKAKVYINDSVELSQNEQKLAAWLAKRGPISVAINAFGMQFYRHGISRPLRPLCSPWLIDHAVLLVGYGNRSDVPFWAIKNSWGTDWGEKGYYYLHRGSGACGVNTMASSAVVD
Procedure, shortened: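 Human cathepsin F (10.8 nM final) activated 10 min at 25 °C in 50 mM potassium phosphate pH 6.5, 2.5 mM DTT, 2.5 mM EDTA, 1.0 mg/ml BSA; inhibitor added, aliquots at intervals into assay with 3 µM Z-FR-AMC at 25 °C. Second-order constant = kobs divided by inhibitor concentration.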

[6] = target: T1, Cathepsin B; experiment: Inhibition of cathepsin B in human MDA-MB-231 cells using Z-RR-AMC as substrate at 20 uM preincubated for 20 mins prior to substrate addition measured after 10 mins by confocal microscopic analysis; type: cell-based
Procedure, shortened: (§1)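 Live-cell confocal imaging of MDA-MB-231 cells on poly-D-lysine glass dishes in phenol-red-free medium with 15 mM HEPES plus Oxyrase/10 mM lactate. Cells treated with 0.1% DMSO or inhibitor 20 min at 37 °C, then Z-RR-AMC (25 µM final) for 10 min. […]; average whole-cell fluorescence, 8-10 cells per experiment, three independent experiments.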

[7] = target: T1, Cathepsin B; experiment: Inhibition of human liver cathepsin B using Z-RR-para-nitroanilide as substrate in presence of leupeptin
Procedure, shortened: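 Active-site protection: cathepsin B inactivation (175 nM, pH 6.0 phosphate buffer with DTT/EDTA, 30 °C, 5% DMSO) run in presence of leupeptin (40 nM); residual activity measured with 3 mM Z-RR-pNA at 405 nm.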

[8] = target: T1, Cathepsin B; experiment: Inhibition of cathepsin B in human MDA-MB-231 cells assessed as increase in E-cadherin levels at 1 to 5 uM after 30 mins by Western blotting analysis; type: cell-based
[9] = target: T1, Cathepsin B; experiment: Inhibition of human liver cathepsin B using Z-RR-para-nitroanilide as substrate assessed as reversible equilibrium binding constant by Kitz-Wilson plot analysis
Procedure, shortened: (§2)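 Cathepsin B (175 nM, pH 6.0 phosphate, DTT/EDTA, 30 °C, 5% DMSO) inactivated at 25, 50, 75, 100 and 150 µM inhibitor; residual activity with 3 mM Z-RR-pNA at intervals. kobs from single-exponential fit of activity vs time at each concentration; Ki and ki from Kitz–Wilson analysis.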

[10] = target: T1, Cathepsin B; experiment: Inhibition of human liver cathepsin B using Z-RR-para-nitroanilide as substrate
Procedure, shortened: (§3)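 Human liver cathepsin B (175 nM final) activated 10 min in 100 mM sodium phosphate pH 6.0, 5 mM DTT, 1 mM EDTA; inhibitor added (5% DMSO, pseudo-first order) at 30 °C. Aliquots diluted 17.5-fold into assay with 3 mM Z-RR-pNA; initial rates at 405 nm give residual activity over time.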

[11] = species: Homo sapiens; experiment: Selectivity ratio of Kinact for human liver cathepsin B to Kinact for human cathepsin D
[12] = test system: MDA-MB-231; experiment: Inhibition of cathepsin in human MDA-MB-231 cells assessed as decrease in cell migratory behavior after 6 hrs by microscopic analysis; type: cell-based
Procedure, shortened: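 MDA-MB-231 cells plated as concentric circles through a sedimentation manifold on BSA-coated glass slide; after manifold removal, treated with 0.05% DMSO or inhibitor (10 and 20 µM) for 6 h at 37 °C. Images at t0 and t6; motility taken as change in total area (µm2), mean ± S.D. of triplicates.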

[13] = target: T1, Cathepsin B; experiment: Inhibition of cathepsin B in human MDA-MB-231 cells using Z-RR-AMC as substrate preincubated for 20 mins prior to substrate addition measured after 10 mins by confocal microscopic analysis; type: cell-based; procedure, shortened: as §1
[14] = target: T1, Cathepsin B; experiment: Inhibition of cathepsin B in human MDA-MB-231 cells assessed as increase in E-cadherin levels after 20 mins by immunofluorescence assay; type: cell-based
Procedure, shortened: (§4)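 MDA-MB-231 cells (IMDM, 10% FBS, 37 °C, 5% CO2) on glass coverslips 24 h, treated 20 min at 37 °C with vehicle (0.1% DMSO) or inhibitor. Fixed in 3.7% PFA, permeabilized, blocked, mouse anti-E-cadherin (1:100) overnight at 4 °C, then Alexa 594 secondary, Hoechst nuclei. Mean peripheral fluorescence intensity, 28 cells per condition, three independent experiments.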

[15] = species: Homo sapiens; experiment: Selectivity ratio of Kinact for human liver cathepsin B to Kinact for human cathepsin S
[16] = target: T1, Cathepsin B; experiment: Inhibition of human liver cathepsin B using Z-RR-para-nitroanilide as substrate assessed as first-order inactivation rate constant by Kitz-Wilson plot analysis; procedure, shortened: as §2
[17] = target: T3, Cathepsin G (Homo sapiens) (UniProt P08311); experiment: Inhibition of human cathepsin G using Suc-AAPF-pNA as substrate
T3 sequence (whole entry): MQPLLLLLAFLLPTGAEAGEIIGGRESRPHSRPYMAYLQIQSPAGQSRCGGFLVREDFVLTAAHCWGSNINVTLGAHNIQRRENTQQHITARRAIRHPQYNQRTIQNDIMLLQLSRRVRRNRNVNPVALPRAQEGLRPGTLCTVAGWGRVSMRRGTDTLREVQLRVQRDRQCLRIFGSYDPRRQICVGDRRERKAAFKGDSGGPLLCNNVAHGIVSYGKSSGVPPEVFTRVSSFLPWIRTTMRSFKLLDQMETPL
Procedure, shortened: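 Human cathepsin G (7.66 nM final) activated 15 min in 20 mM Tris-HCl pH 7.4, 500 mM NaCl; inhibitor added, aliquots at intervals into buffer with 3.4 mM Suc-AAPF-pNA. Time-dependent inhibition examined up to 1 mM over 1 h.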

[18] = target: T4, Tyrosine-protein phosphatase non-receptor type 1 (Homo sapiens) (UniProt P18031); experiment: Inhibition of human PTP1B
T4 sequence (whole entry): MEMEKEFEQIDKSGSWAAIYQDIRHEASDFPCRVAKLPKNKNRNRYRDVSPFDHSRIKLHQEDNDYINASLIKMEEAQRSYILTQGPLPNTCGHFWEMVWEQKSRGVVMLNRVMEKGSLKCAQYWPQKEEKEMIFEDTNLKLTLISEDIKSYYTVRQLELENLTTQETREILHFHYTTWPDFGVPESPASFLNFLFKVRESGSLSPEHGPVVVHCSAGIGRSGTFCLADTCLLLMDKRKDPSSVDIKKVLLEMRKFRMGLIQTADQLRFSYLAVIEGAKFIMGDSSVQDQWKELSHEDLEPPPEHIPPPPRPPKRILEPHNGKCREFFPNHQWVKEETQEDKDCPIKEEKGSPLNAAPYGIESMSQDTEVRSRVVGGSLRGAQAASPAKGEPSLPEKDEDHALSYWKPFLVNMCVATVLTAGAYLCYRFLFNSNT

[19] = target: T1, Cathepsin B; experiment: Irreversible inhibition of human liver cathepsin B after 10 mins by mass spectrophotometric analysis
Procedure, shortened: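 Activated cathepsin B incubated with inhibitor (800 µM) or 5% DMSO control for 10 min under kinetic-study conditions; samples mixed 1:9 with saturated α-cyano-4-hydroxycinnamic acid and analysed by MALDI mass spectrometry, positive linear mode.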

[20] = target: Trypsin (Homo sapiens) (UniProt P07477+P07478+P35030); experiment: Inhibition of trypsin (unknown origin) using N-alpha-benzoyl-DL-arginine-p-nitroanilide as substrate; type: protein assay
Procedure, shortened: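 Trypsin freshly prepared in 1 mM HCl, pre-activated (190–200 U/µl final), inhibitor added; aliquots at intervals into 67 mM sodium phosphate with 3 mM BAPNA, initial rate at 410 nm. Time-dependent inhibition examined up to 1 mM over 1 h.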

[21] = species: Homo sapiens; experiment: Selectivity ratio of Kinact for human liver cathepsin B to Kinact for human cathepsin F
[22] = target: T1, Cathepsin B; experiment: Time dependent inhibition of human liver cathepsin B using Z-RR-para-nitroanilide as substrate; procedure, shortened: as §3
[23] = target: Cathepsin S (Homo sapiens) (UniProt P25774); experiment: Inhibition of human cathepsin S using Z-VVR-AMC as substrate
Procedure, shortened: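 Human cathepsin S (134.6 nM final) activated 10 min in 100 mM potassium phosphate pH 6.5, 5 mM DTT, 5 mM EDTA; inactivated with inhibitor at 75 µM. Aliquots at intervals into buffer (8% DMSO) with 250 µM Z-VVR-AMC, Ex/Em 365/440 nm. Second-order constant = kobs/[I].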

[24] = Half life of the compound at 2.5 mM at pH 7.4 by NMR spectrophotometric analysis; type: physicochemical
Procedure, shortened: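 Hydrolytic stability by NMR: stock in deuterated DMSO added to deuterated phosphate buffer, pH 7.4 (D2O), final 2.5 mM, pseudo-first order. Spectra recorded at intervals; integrations of starting and final species compared, data fitted to single exponential decay, t1/2 = 0.693/k.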

[25] = target: Cathepsin S (Homo sapiens) (UniProt P25774); experiment: Inhibition of cathepsin S in human MDA-MB-231 cells assessed as increase in E-cadherin levels after 20 mins by immunofluorescence assay; type: cell-based; procedure, shortened: as §4
[26] = target: T1, Cathepsin B; experiment: Irreversible inhibition of human liver cathepsin B using Z-RR-para-nitroanilide as substrate measured after dilution of compound-inactivated enzyme complex
[27] = test system: MDA-MB-231; experiment: Inhibition of cathepsin in human MDA-MB-231 cells assessed as change in cellular morphology at 20 uM by microscopic analysis; type: cell-based
[28] = target: Cathepsin D (Homo sapiens) (UniProt P07339); experiment: Inhibition of human cathepsin D using Mca-Gly-Lys-Pro-Ile-Leu-Phe-Phe-Arg-Leu-Lys(Dnp)-D-Arg-NH2 as substrate
Cathepsin D (Homo sapiens), sequence (P07339 65-162 limits assumed): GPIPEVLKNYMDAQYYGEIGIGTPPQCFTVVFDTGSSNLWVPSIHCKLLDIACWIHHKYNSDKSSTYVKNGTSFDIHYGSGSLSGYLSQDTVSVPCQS
Cathepsin D (Homo sapiens), sequence (P07339 169-412 limits assumed): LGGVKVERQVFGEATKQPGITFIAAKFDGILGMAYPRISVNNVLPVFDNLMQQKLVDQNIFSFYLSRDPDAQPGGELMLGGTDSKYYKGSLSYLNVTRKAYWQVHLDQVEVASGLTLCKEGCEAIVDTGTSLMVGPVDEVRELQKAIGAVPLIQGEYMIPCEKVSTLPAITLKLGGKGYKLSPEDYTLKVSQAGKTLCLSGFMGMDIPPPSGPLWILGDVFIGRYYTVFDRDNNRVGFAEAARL

O=S(=O)(CC1CO1)c1ccccc1 (stereo not given)
inhibition [1]: inactive

O=S(=O)(CC1CS1)c1ccccc1 (stereo not given)
inhibition [1]: inactive

O=S(=O)(c1ccc(Cl)cc1)C1CO1 (stereo not given)
inhibition [1]: 44%

O=S(=O)(c1ccccc1)C1OC1c1ccc(F)cc1 (stereo not given)
inhibition [1]: inactive

CC(=O)N[C@@H](CC(C)C)C(=O)N[C@@H](CC(C)C)C(=O)N[C@H](C=O)CCCNC(=N)N [LEUPEPTIN]
Ki [2]: 0.005 µM

O=S(=O)(c1ccc2ccccc2c1)C1CO1 (stereo not given)
inhibition [1]: 18%

CCCC1OC1S(=O)(=O)c1ccccc1 (stereo not given)
inhibition [1]: inactive

CCc1ccccc1S(=O)(=O)C1CO1 (stereo not given)
inhibition [3]: Active
inhibition [4]: Active
Kinact [5]: 21.7 M⁻¹ s⁻¹
inhibition [6]: Active
inhibition [7]: inactive
inhibition [8]: Active
Ki [9]: 86 µM
inhibition [1]: > 98%
Kinact [10]: 40.7 M⁻¹ s⁻¹
Selectivity ratio [11]: 38
inhibition [12]: Dose-dependent effect
inhibition [13]: Dose-dependent effect
inhibition [14]: Dose-dependent effect
Selectivity ratio [15]: 1.9
Kinact [16]: 0.21 min⁻¹
inhibition [17]: inactive
inhibition [18]: inactive
inhibition [19]: Active
inhibition [20]: inactive
Selectivity ratio [21]: 1.9
inhibition [22]: Active
Kinact [23]: 19.9 M⁻¹ s⁻¹
half-life at 2500 µM [24]: 3.6 h
inhibition [25]: Dose-dependent effect
inhibition [26]: Active
inhibition [27]: Active
Kinact [28]: 1.08 M⁻¹ s⁻¹

COc1cccc(S(=O)(=O)C2CO2)c1 (stereo not given)
inhibition [1]: 35%

Cc1cccc(S(=O)(=O)C2CO2)c1 (stereo not given)
inhibition [1]: 40%

COc1ccc(OC)c(S(=O)(=O)C2CO2)c1 (stereo not given)
inhibition [1]: 25%

O=S(=O)(c1cc(Cl)cc(Cl)c1)C1CO1 (stereo not given)
inhibition [1]: 50%

Cc1ccc(C)c(S(=O)(=O)C2CO2)c1 (stereo not given)
inhibition [1]: 42%

O=S(=O)(c1ccc(OC(F)(F)F)cc1)C1CO1 (stereo not given)
inhibition [1]: 30%
